# Source: PubChem BioAssay
# DENV2 CPE rescue – inhibitors of DENV2 cytopathic effect | hit rate 1.7% among 350,000 | DENV2-infected cells, cytopathic effect rescue, plate reader | CPE inhibition, % at 9.99 µM | AID 651640; in the data active = CPE inhibition above about 20%, passing the limit was not always enough; inconclusive = no clear call, values can overlap the other calls; tested in BHK-21 cells;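 also: 0% = median of neutral control wells and 100% = median of positive control wells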
# ARNT TACC3 PPI – disruptors of human ARNT/TACC3 interaction; Q9Y6A5; AlphaScreen His-ARNT PAS-B/GST-TACC3 binding, luminescence; TACC3 fragment carries E629A point mutation; inhibition, % at 9.99 µM; hit rate 0.66% among 390,000;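 active = mean inhibition of replicates at least 50% and at least half of replicates each reaching 50%; inconclusive = half or more replicates reach 50% but mean below 50%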;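 also: 0% = complete ARNT plus TACC3 wells and 100% = ARNT alone without TACC3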
# FN deposition inh – fibronectin deposition inhibition. AH1F fibroblasts, Alexa488-fibronectin deposition fluorescence, overnight. inhibition, % at 12.6 µM. hit rate 0.086% among 350,000;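 active = mean inhibition across replicates of 30% or more, regardless of how many single replicates reach that level; inconclusive = mean under 30% yet at least half of replicates reach 30%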;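 also: positive control wells lacked labelled fibronectin entirely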
#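 Schedule: 1 h cell adhesion before compound, then overnight fibronectin incubation; test system: AH1F fibroblast monolayer depositing Alexa488-labelled fibronectin into matrix; quantity: 10000 AH1F cells per well; probe or stimulus: fluorescent fibronectin at 24 nM final; signal: fluorescence, ex 485 nm, em 525 nm; evaluation: percent inhibition as loss of matrix-bound fibronectin fluorescence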
# FGF22 binding-1 – binders of recombinant human FGF22 by thermal shift | Q9HCT0 | SYPRO orange fluorescence; percent of sucrose octasulfate shift, DMSO zero | activity (Tm shift, normalised), % at 9.99 µM | hit rate 1.5% among 340,000;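 active = mean Tm shift, scaled 0 neutral to 100 positive control, at about 1.3% or above, every replicate too, limit read from the data; inconclusive = no clear call, values can overlap the other calls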
# Target sequence (Q9HCT0 whole entry, looked up): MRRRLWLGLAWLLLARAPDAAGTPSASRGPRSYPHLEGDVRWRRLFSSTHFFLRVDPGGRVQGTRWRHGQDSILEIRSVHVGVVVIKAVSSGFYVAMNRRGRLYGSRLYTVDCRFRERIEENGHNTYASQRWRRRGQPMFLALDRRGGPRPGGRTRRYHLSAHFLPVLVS
# XiGFP reactiv – X-chromosome reactivation activator; XiGFP mouse fibroblasts, % GFP-positive cells imaging, 3 d; cells co-treated with 5-aza-dC sensitizer; scaled so ellipticine positive control = 100%; activation, % at 7.58 µM; hit rate 0.055% among 360,000; AID 743238;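 active = mean normalized replicate activation at least 10% and every replicate at or above 10%; inconclusive = only one of the two criteria met; inactive = mean below 10% and not all replicates reach 10%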;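 also: 0% = median of on-plate neutral control wells and 100% = ellipticine 6 µM median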
#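 Assay system: SV40-immortalized XiGFP fibroblast cells, line 68-5-11; buffer or medium: DMEM plus 5-aza-dC sensitizer; compound: one concentration, pinned; timing: compounds 3 days, fix/stain 15 min at room temperature; benchmarks: positive control ellipticine, 6 µM final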
# SIRT5 block – sirtuin-5 (human) deacylase inhibition | inhibition, % at 15 µM | hit rate 1.1% among 330,000 | AID 652115 | Q9NXA8 | Purified SirT5, succinyl-peptide AMC, trypsin-coupled fluorescence; in the data active = inhibition above about 15%; inconclusive = no clear call, values can overlap the other calls
# Target sequence (Q9NXA8 whole entry, looked up): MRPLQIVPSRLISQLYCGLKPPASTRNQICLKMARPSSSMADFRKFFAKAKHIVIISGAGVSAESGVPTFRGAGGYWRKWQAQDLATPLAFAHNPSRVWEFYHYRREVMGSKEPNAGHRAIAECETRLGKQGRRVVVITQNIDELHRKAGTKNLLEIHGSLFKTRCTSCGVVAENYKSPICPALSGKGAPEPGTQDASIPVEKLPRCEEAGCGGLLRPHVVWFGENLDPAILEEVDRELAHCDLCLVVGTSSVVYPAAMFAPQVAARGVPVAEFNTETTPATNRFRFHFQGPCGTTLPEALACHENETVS
# FGF22 binding-2 – binders of human FGF22 by thermal shift | shares compounds with FGF22 binding-1 | recombinant FGF22 thermal shift, SYPRO orange fluorescence | thermal shift activity, °C (ΔTm) at 38 µM | hit rate 2% among 1,000 | AID 720646;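 active = fitted rise in melting shift crosses a set limit at or below the top valid dose tested; inconclusive = flat fit at mid-level activity, or a poor quality fit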
# SYPRO no-protein – compound-only SYPRO artifact for FGF22 binders. shares compounds with FGF22 binding-1. compound-only SYPRO orange thermal shift counter-screen, no protein. AC50, µM (titrated, usually from 38 µM). hit rate 2% among 1,000. AID 743019;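 active = rising signal whose fitted curve reaches the 0.54 level within the top valid dose, showing a melting point, actives reach about 13 µM in these data; inactive = the rest, including activity in the opposite direction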; also: value is where the raw curve crosses a fixed level and not half-maximal
# * hit, by the source's call; i = inactive; ? = inconclusive; nt = no result shown; ! = a repeat was not active; [ ] = remark or other dose. In the library only some 3.8% were active in any assay of this set; here they are far more common.
SMILES,DENV2 CPE rescue,ARNT TACC3 PPI,FN deposition inh,FGF22 binding-1,XiGFP reactiv,SIRT5 block,FGF22 binding-2,SYPRO no-protein
C[C@@H]1CN([C@H](C)CO)C(=O)c2cccc(NC(=O)C3CC3)c2O[C@H]1CN(C)C(=O)Nc1cccc2ccccc12,-2,22,nt,1,0,-4,nt,nt
O=C(c1ccccc1)N1CC2(C1)[C@H](c1ccccc1)[C@H](CO)N2Cc1cc(F)ccc1F,6,nt,nt,1.3*,0,-2,0.15[42 µM],i
CC(=O)c1ccc(NS(=O)(=O)c2ccc(N)cc2)cc1,3,-6,5,25*,0,nt,-0.036,i
C[C@@H]1CN([C@H](C)CO)C(=O)c2cccc(NS(=O)(=O)c3cn(C)cn3)c2O[C@H]1CN(C)Cc1ccccc1,7,-5,nt,0,0,-4,nt,nt
Cc1ccc(S(=O)(=O)Nc2ccc3c(c2)CC(=O)N([C@@H](C)CO)C[C@H](C)[C@@H](CN(C)Cc2ccccc2)O3)cc1,11,-1,nt,0,-1,-1,nt,nt
Cc1ccc(CN(C)CCc2ccccn2)cc1,nt,-8,nt,nt,nt,nt,nt,nt
NC(=NCCc1c[nH]c2ccccc12)NS(=O)(=O)c1ccc(F)cc1,5,-17,-2,2.7*,0,-4,0.088,i
Cn1c(=O)c2c(-c3ccccc3)n(-c3cc([N+](=O)[O-])ccc3O)cc2n(C)c1=O,16,nt,2,1.4*,0,3,-0.13,i
CCCNC(=O)Nc1ccc2c(c1)C(=O)N(C)C[C@H](OC)[C@@H](C)CN(C(=O)c1ccccc1F)[C@H](C)CO2,-1,8,-1,1.7*,0,1,0.056,i
CC(=O)N1C[C@@H]2C(c3ccc(Br)cc3)[C@H](C1)N2C(=O)NC(C)C (some centres not stated),nt,nt,-15,nt,0,nt,nt,nt
CCCC#Cc1ccc2c(c1)O[C@H](CN(C)Cc1ccccc1)[C@H](C)CN([C@@H](C)CO)S2(=O)=O,nt,nt,-2,nt,0,nt,nt,nt
CCOC(=O)N1CCN(C(=O)CCCCCn2c(=S)[nH]c3ccsc3c2=O)CC1,-2,4,3,1.4*,0,-2,-0.14,i
COCC(=O)N1[C@@H](CO)[C@@H]2c3ccccc3N(C(=O)Nc3ccccc3F)C[C@@H]21,10,-1,nt,-1,0,13,nt,nt
COc1ccc(Nc2nnc(-c3ccncc3)s2)cc1Cl,2,-8,2,1.5*,0,-2,0.061,i
N#CC(C#N)=C1NC(N)=C(C#N)C(c2ccccc2)=C1C#N,12,nt,-3,2.1*,0,4,0.14,i
COc1ccc(S(=O)(=O)Nc2ccc3c(c2)CC(=O)N([C@@H](C)CO)C[C@H](C)[C@H](CN(C)CC2CCCCC2)O3)cc1,3,-7,nt,0,0,12,nt,nt
CCOC(=O)C1=C(CN2CCSCC2)NC(=O)NC1c1cccc([N+](=O)[O-])c1 (configuration not stated),12,16,-3,0,0,0,nt,nt
CSc1ccc(-c2nc(O)c3cnccn23)cc1,4,nt,1,0,0,2,nt,nt
CCS(=O)(=O)N1CC(=O)N2[C@H](CO)[C@@H](c3ccc(-c4ccccc4F)cc3)[C@@H]2C1,15,nt,nt,1.3*,0,-2,0.046,i
CC(C)C1C(c2ccccc2)N(C)C(c2ccccc2)CC1(O)c1ccccc1 (configuration not stated),3,-2,nt,0,nt,0,nt,nt
C[C@@H]1CN([C@@H](C)CO)S(=O)(=O)c2ccc(-c3cccc(F)c3)cc2O[C@H]1CN(C)S(=O)(=O)c1ccc(F)cc1,-8,-2,0,0,-1,14,nt,nt
CCn1c(SCC(=O)Nc2ccc3c(c2)OCO3)nc2c1c(=O)n(C)c(=O)n2C,nt,4,nt,nt,nt,nt,nt,nt
CCOC(=O)[C@]12CCCC=C1N(Cc1ccccc1)C(=O)[C@H](CC(=O)NCC1CCCCC1)C2,3,nt,-7,2.2*,0,3,-0.08,i
Cc1cccc(-c2noc(CN(C)C(=O)c3ccoc3C)n2)c1,?,9,1,0,nt,-7,nt,nt
C[C@@H]1CN([C@H](C)CO)S(=O)(=O)c2ccc(C#CCN(C)C)cc2O[C@@H]1CN(C)Cc1ccccc1F,8,8,-4,4.7*!,0,-2,0.15,i
SMILES,DENV2 CPE rescue,ARNT TACC3 PPI,FN deposition inh,FGF22 binding-1,XiGFP reactiv,SIRT5 block,FGF22 binding-2,SYPRO no-protein
O=C(NCC[C@@H]1CC[C@H](NC(=O)C2CCOCC2)[C@H](CO)O1)Nc1ccc(Cl)cc1,-10,nt,nt,1.4*,0,0,0.011[42 µM],i
CO[C@H]1CN(C)C(=O)c2cc(NC(=O)c3cccc(F)c3)ccc2OC[C@H](C)NC[C@@H]1C,-3,-11,0,2.0*,0,-6,0.095,i
O=C(N/N=C\c1cccnc1)c1cc(-c2ccc(Cl)s2)[nH]n1,-3,-4,5,1.3*,0,-1,-0.19,i
Cc1ccc(Cc2c(-c3ccc(Cl)cc3)nc3c(Cl)cc(C(F)(F)F)cn23)cc1,-4,nt,-6,0,0,-7,nt,nt
Cc1oc(-c2ccccc2)nc1C(=O)Nc1nccs1,nt,-5,nt,nt,nt,nt,nt,nt
C[C@@H]1CN([C@H](C)CO)C(=O)c2cc(NS(=O)(=O)c3ccc(Cl)cc3)ccc2O[C@H]1CN(C)Cc1ccccc1,-2,1,nt,0,-1,4,nt,nt
O=C(CC1CC1)N1CC(=O)N2[C@H](C1)[C@H](c1ccc(-c3ccccc3)cc1)[C@@H]2CO,3,nt,nt,nt,0,-4,nt,nt
COc1cc2oc(-c3ccc(O)cc3)cc(=O)c2c(O)c1OC,1,1,nt,10*,nt,nt,-0.085,i
O=C(NC[C@@H]1[C@H](c2ccccc2)[C@H](CO)N1C(=O)Cc1cccnc1)C1CC1,-11,-1,1,1.4*,0,0,-0.085[42 µM],i
Cc1ccc(NC(=O)c2ccc(Cl)c(S(=O)(=O)NCC3CCCO3)c2)c(O)c1 (configuration not stated),?,6,1,30*,0,2,0.18,i
CO[C@@H]1CN(C)C(=O)c2cc(NC(=O)C3CCCC3)ccc2OC[C@H](C)N(CCC(F)(F)F)C[C@H]1C,0,-12,-11,9.3*,0,4,0.15,i
COc1cc2ccccc2cc1C(=O)OCC(=O)c1c(N)n(C)c(=O)n(C)c1=O,0,-3,3,17*,0,0,0.074,i
